# Test results published in ChEMBL document CHEMBL4014347, “Targeting Mycolic Acid Transport by Indole-2-carboxamides for the Treatment of Mycobacterium abscessus Infections” (J Med Chem, 2017).
# pIC50: −log10 of the molar value. The source made the active and inactive calls. No cut-off for these calls is given here.
# What was measured:
# [1] = system: Mycobacteroides abscessus; assay: Antibacterial activity against Mycobacterium abscessus CIP104536 after 3 to 5 days by two fold serial dilution method; format: functional
# How it was run: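 Broth microdilution per CLSI in cation-adjusted Mueller–Hinton broth; exponential-phase inoculum 5 × 10^6 CFU/mL; two-fold serial dilutions from highest concentration, solvent wells as control; 30 °C for 3−5 days; MIC read visually and confirmed by absorbance at 560 nm; triplicate on three independent occasions.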
# [2] = system: Mycobacterium tuberculosis; assay: Antibacterial activity against Mycobacterium tuberculosis by AlamarBlue assay; format: functional
# [3] = system: Vero; assay: Cytotoxicity against African green monkey Vero cells; format: cell-based; conditions: Chlorocebus sabaeus
# [4] = Selectivity index, ratio of IC50 for African green monkey Vero cells to MIC for Mycobacterium abscessus CIP104536; format: toxicity; conditions: read-out: Selectivity Index
# [5] = system: Mycobacteroides abscessus; assay: Antibacterial activity against CF patient derived Mycobacterium abscessus subsp. abscessus isolate 2648 rough variant after 3 to 5 days by two fold serial dilution method; format: functional
# How it was run: (§1)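 Broth microdilution in cation-adjusted Mueller−Hinton broth per CLSI; inoculum 5 × 10^6 CFU/mL of exponential-phase bacteria; two-fold serial dilutions, solvent-only wells as control; 30 °C for 3−5 days; MIC read visually and confirmed by absorbance at 560 nm; triplicate on three independent occasions.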
# [6] = system: Mycobacteroides abscessus; assay: Antibacterial activity against non CF patient derived Mycobacterium abscessus subsp. abscessus isolate CIP104536 rough variant after 3 to 5 days by two fold serial dilution method; format: functional; how it was run: as §1
# [7] = system: Mycobacteroides abscessus; assay: Antibacterial activity against Addison's disease patient derived Mycobacterium abscessus subsp. massiliense isolate CIP108297 smooth variant after 3 to 5 days by two fold serial dilution method; format: functional; how it was run: as §1
# [8] = system: Mycobacteroides abscessus; assay: Antibacterial activity against CF patient derived Mycobacterium abscessus subsp. massiliense isolate 185 smooth variant after 3 to 5 days by two fold serial dilution method; format: functional; how it was run: as §1
# [9] = system: Mycobacteroides abscessus; assay: Antibacterial activity against CF patient derived Mycobacterium abscessus subsp. massiliense isolate 140 smooth variant after 3 to 5 days by two fold serial dilution method; format: functional; how it was run: as §1
# [10] = system: Mycobacteroides abscessus; assay: Antibacterial activity against CF patient derived Mycobacterium abscessus subsp. massiliense isolate 120 smooth variant after 3 to 5 days by two fold serial dilution method; format: functional; how it was run: as §1
# [11] = Antibacterial activity against non CF patient derived Mycobacterium abscessus subsp. bolletii isolate 19 rough variant after 3 to 5 days by two fold serial dilution method; format: functional; conditions: Mycobacteroides abscessus; how it was run: as §1
# [12] = Antibacterial activity against CF patient derived Mycobacterium abscessus subsp. bolletii isolate 112 rough variant after 3 to 5 days by two fold serial dilution method; format: functional; conditions: Mycobacteroides abscessus; how it was run: as §1
# [13] = system: Mycobacteroides abscessus; assay: Antibacterial activity against Mycobacterium abscessus CIP104536 smooth variant infected in PMA activated THP-1 macrophages assessed as reduction in viable colony forming unit at 3 ug/ml measured upto 4 days post treatment; format: functional
# How it was run: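 THP-1 cells in RPMI with 10% FBS, differentiated with 20 ng/mL PMA for 48 h at 37 °C; infected at MOI 1:2 for 2 h under 5% CO2; washed, 200 μg/mL amikacin for 1 h, washed; drug medium renewed daily; lysed in 1% Triton X100 at 0, 48, 96 h and plated for CFU; triplicates, two independent experiments.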
# [14] = system: Mycobacteroides abscessus; assay: Antibacterial activity against Mycobacterium abscessus CIP_OK4-10 harboring MAB_4508 g925c/A309P mutant after 3 to 5 days by two fold serial dilution method; format: functional; how it was run: as §1
# [15] = system: Mycobacteroides abscessus; assay: Antibacterial activity against Mycobacterium abscessus CIP104536 smooth variant harboring pMV261 MAB_4508 wild type at 0.5 to 1 ug/ml after 3 days; format: functional
# How it was run: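 M. abscessus overexpressing wild-type or A309P MAB_4508 from pMV261 plated on 7H10 agar with 10% OADC containing drug; plates incubated at 30 °C for 3 days before growth inspection.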
# [16] = Protein binding in rat plasma at 5 uM after 10 mins by LC-MS/MS analysis; format: ADME, cell-free; conditions: read-out: PPB (converted)
# How it was run: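 Ultracentrifugation method: 5 μM compound in mouse or rat plasma (from DMSO stock), 10 min at 37 °C; total concentration from incubated plasma, unbound from middle-layer supernatant after 200000g for 4.5 h; niflumic acid internal standard, acetonitrile, filtered, LC-MS/MS.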
# [17] = Permeability of the compound at 25 uM at pH 7.4 after 4 hrs by LC-MS based PAMPA; format: physicochemical; conditions: read-out: permeability
# How it was run: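 PAMPA: 25 μM compound in aqueous buffer at pH 7.4 or 5.0 (pH adjusted with NaOH) in donor plate, triplicate; acceptor membrane coated with GIT-0 lipid, acceptor sink buffer; 4 h at 25 ± 2 °C; donor and acceptor solutions analysed by LC-MS (UPLC).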
# [18] = molecular target: Cytochrome P450 2C19 (Homo sapiens, UniProt P33261); assay: Inhibition of CYP2C19 in human liver microsomes preincubated for 5 mins followed by NADPH addition measured after 40 mins by LC-MS/MS analysis; format: ADME
# Chain of Cytochrome P450 2C19 (P33261 whole entry): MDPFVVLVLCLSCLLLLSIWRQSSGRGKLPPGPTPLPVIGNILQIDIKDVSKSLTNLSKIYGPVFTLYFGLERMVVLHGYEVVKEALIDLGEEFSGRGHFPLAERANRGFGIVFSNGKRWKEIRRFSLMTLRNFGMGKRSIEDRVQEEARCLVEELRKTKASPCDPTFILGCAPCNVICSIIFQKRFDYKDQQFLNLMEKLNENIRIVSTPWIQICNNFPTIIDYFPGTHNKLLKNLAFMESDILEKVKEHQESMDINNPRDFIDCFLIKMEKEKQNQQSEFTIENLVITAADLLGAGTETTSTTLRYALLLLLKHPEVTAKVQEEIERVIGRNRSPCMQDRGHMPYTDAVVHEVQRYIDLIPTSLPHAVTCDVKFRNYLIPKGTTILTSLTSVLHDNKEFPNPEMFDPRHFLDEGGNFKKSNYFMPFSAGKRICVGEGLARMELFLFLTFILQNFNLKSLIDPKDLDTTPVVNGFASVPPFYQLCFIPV
# [19] = molecular target: CYP3A4 (Homo sapiens, UniProt P08684); assay: Inhibition of CYP3A4 in human liver microsomes preincubated for 5 mins followed by NADPH addition at 10 uM measured after 5 mins by LC-MS/MS analysis relative to control; format: ADME
# Chain of CYP3A4 (P08684 whole entry): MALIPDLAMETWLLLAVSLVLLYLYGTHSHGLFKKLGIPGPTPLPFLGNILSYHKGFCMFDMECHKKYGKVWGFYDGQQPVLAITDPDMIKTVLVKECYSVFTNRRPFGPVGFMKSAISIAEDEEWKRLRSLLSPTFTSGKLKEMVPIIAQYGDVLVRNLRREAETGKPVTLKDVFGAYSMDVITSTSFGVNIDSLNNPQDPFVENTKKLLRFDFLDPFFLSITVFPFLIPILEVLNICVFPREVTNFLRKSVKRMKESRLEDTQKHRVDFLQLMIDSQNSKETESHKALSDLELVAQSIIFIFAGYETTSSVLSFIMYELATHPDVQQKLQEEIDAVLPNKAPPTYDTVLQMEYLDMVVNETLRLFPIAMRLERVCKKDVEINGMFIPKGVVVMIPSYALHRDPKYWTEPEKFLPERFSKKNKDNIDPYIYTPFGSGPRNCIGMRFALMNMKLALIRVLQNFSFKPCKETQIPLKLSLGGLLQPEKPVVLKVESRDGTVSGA
# [20] = molecular target: T1, CYP1A2 (Homo sapiens, UniProt P05177); assay: Inhibition of CYP1A2 in human liver microsomes preincubated for 5 mins followed by NADPH addition at 10 uM measured after 10 mins by LC-MS/MS analysis relative to control; format: ADME
# T1 sequence (P05177 whole entry): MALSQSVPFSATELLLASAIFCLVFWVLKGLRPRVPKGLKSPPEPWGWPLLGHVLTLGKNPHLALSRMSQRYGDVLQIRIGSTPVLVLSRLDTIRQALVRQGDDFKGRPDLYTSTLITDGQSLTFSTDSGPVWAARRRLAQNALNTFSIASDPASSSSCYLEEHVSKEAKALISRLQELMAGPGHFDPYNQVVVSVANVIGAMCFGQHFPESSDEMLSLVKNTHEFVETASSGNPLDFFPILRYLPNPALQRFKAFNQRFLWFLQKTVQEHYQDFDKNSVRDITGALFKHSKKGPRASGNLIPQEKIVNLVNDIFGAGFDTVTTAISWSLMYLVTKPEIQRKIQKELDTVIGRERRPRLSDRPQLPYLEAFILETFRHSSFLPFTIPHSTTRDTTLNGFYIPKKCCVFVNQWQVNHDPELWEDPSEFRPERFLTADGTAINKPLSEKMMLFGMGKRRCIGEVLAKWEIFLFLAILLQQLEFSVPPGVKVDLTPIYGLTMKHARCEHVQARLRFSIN
# [21] = molecular target: CYP2C19 (Homo sapiens, UniProt P33261); assay: Inhibition of CYP2C19 in human liver microsomes preincubated for 5 mins followed by NADPH addition at 10 uM measured after 40 mins by LC-MS/MS analysis relative to control; format: ADME
# Chain of CYP2C19 (P33261 whole entry): as the sequence (P33261 whole entry) above
# [22] = system: Salmonella typhimurium; assay: Mutagenicity in Salmonella typhimurium TA100 in presence of rat liver S9 fraction assessed as increase in revertant colonies at 0.24 to 500 ug/well after 72 hrs by Ames test relative to control; format: toxicity; conditions: salmonella enterica subsp. enterica serovar typhimurium, s9, 72 h
# How it was run: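 Reverse mutation at histidine locus in S. typhimurium TA98 (frameshift) and TA100 (base-pair substitution), with and without S9; 0.24−500 μg/well; 37 ± 2 °C for 72 h, triplicates; DMSO vehicle; sodium azide, 2-nitrofluorene, 2-aminoanthracene positive controls; positive if revertants rise ≥2-fold over negative control dose-dependently.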
compound,measurement,setting,value
O=C(NC1CCCCCC1)c1cc2c(Cl)cc(Cl)cc2[nH]1,MIC,[1],0.125 µg/mL
same,MIC=<90,[2],0.0039 µg/mL
same,IC50,[3],8 to 16 µg/mL
same,selectivity ratio,[4],64 to 128
same,MIC,[5],0.125 µg/mL
same,MIC,[6],0.125 µg/mL
same,MIC,[7],0.125 µg/mL
same,MIC,[8],0.125 µg/mL
same,MIC,[9],0.125 µg/mL
same,MIC,[10],0.125 µg/mL
same,MIC,[11],0.125 µg/mL
same,MIC,[12],0.125 µg/mL
same,Activity,[13],Active
same,MIC,[14],32 µg/mL
same,Activity,[15],Active
same,"fraction unbound at 10 min, 5 µM",[16],0.008
same,"Papp at 4 h, 25 µM",[17],0.2 ×10⁻⁶ cm/s
same,pIC50,[18],≥ 4.70
same,"inhibition at 5 min, 10 µM",[19],1%
same,"inhibition at 10 min, 10 µM",[20],19%
same,"inhibition at 40 min, 10 µM",[21],4%
same,fold change (FC),[22],< 2
